In the library only some 3.8% were active in any assay of this set; here they are far more common.
Exocytosis inh – lytic granule exocytosis inhibition; TALL-104 LAMP-1 surface exposure, flow cytometry; cells stimulated with thapsigargin and PMA; inhibition, % at 10 µM; AID 651702; actives 0.66% (n = 360,000);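 active = inhibition above about 55%, limit read from the data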
MPTP inh – permeability transition pore inhibition; AID 602449; actives 1.4% (n = 360,000); isolated mouse mitochondria, Ca2+ swelling absorbance, 30 min; inhibition, % at 10 µM;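 active = inhibition of 50% or more, scaled per plate between neutral and stimulator controls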;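 also: 0% = DMSO wells given calcium and 100% = 1 mM EGTA wells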
V-ATPase pHluor – yeast V-ATPase proton transport regulation by pHLuorin; S. cerevisiae, pHLuorin cytosolic pH fluorescence; response, % at 10 µM; actives 0.37% (n = 350,000); AID 504577; in the data active = response mostly above about 7.3%, no sharp cut-off; inactive = mostly below about 5.4%; also: actives read high
Beta2AR agonist – human beta-2 adrenergic receptor agonism by FAP. Am2.2-beta2AR cells, FAP receptor internalization, flow cytometry. response, % (no concentration beside the values). actives 0.43% (n = 340,000). AID 504454;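 active = response above a set limit, near 3 SD of response in nonfluorescent compounds, cut at about 42% in these data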
Target sequence (P07550 whole entry, looked up): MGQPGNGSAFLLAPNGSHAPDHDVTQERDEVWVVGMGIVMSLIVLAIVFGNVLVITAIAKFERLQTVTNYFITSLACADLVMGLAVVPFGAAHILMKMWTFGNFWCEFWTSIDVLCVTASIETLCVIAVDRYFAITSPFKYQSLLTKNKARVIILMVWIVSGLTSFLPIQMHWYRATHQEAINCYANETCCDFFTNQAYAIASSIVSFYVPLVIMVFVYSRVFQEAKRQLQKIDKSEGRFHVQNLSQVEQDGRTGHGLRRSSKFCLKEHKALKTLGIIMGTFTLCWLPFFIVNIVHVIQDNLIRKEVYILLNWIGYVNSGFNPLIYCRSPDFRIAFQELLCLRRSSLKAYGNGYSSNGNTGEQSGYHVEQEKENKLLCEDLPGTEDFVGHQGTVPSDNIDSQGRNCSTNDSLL
rCAG binder – molecules binding r(CAG) RNA repeats | r(CAG) RNA repeat, TO-PRO-1 dye displacement fluorescence | inhibition, % at 3 µM | actives 1.3% (n = 370,000) | AID 651821;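 active = inhibition above the plate cutoff, the mean of all test compounds on that plate plus 3 SD, cut at about 35% in these data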;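 also: 0% = DMSO alone and 100% = 100 µM mitoxantrone as full dye displacement; higher means more dye released from RNA so lower well fluorescence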
T cell modulator – T cell immune modulation candidate; 2C CD8+ T cell-vesicle binding, flow cytometry; hits give low values; response (vesicle binding), % at 7 µM; AID 2052; actives 0.068% (n = 330,000);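 active = response, share of CD8 T cells binding vesicles, and their 90th percentile fluorescence all below set limits, cut at about 80% in these data, passing the limit was not always enough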;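 also: values below 100% mean blocked vesicle binding to the CD8+ T cells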
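Benchmarks: naked versus QL9-loaded vesicles / Assay system: purified 2C TCR transgenic mouse naive CD8+ T cells / Technique: high-throughput flow cytometry with anti-B7-1 and anti-CD8 staining / Timing: Cell–vesicle co-incubation 1.5 h at 37 °C, staining 20 min on ice / Read-out: percent CD8+ FL2 mean versus row control / Probe or stimulus: QL9-loaded Drosophila micro-vesicles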
Beta2AR ag CP1 – activates human beta-2 adrenergic receptor. shares compounds with Beta2AR agonist. Am2.2-beta2AR cells, FAP surface receptor, flow cytometry; hits give low values. percent response (surface receptor), % at 10 µM. actives 25% (n = 1,100). AID 540358;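 active = surface receptor percent response at or below 58%, roughly 3 SD from nonfluorescent compounds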
B2AR FAP counter – fluorescence artifact in beta-2AR agonist FAP counterscreen; shares compounds with Beta2AR agonist; Am2.2 cells, FAP fluorogen flow cytometry; hits give low values; calls only at 10 µM; 1,100 tested, under 10 active; AID 588765;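 active = percent response below a set limit in fluorescence channel 1 and below 50% in channel 8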
Rh123 counter – membrane potential counter-screen of mitochondrial pore inhibitors; shares compounds with MPTP inh; isolated mitochondria, Rhodamine 123 fluorescence; AID 624504; actives 78% (n = 5,000); inhibition, % at 10 µM; in the data active = inhibition above about 22%;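 also: 0% = DMSO vehicle and 100% = positive control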
MPTP abs DR – MPTP inhibition, dose response swelling confirmation | IC50, µM | shares compounds with MPTP inh | actives 58% (n = 780) | isolated mitochondria swelling, absorbance; in the data active = IC50 below about 20 µM
MPTP cs DR – active in counter-screen for permeability transition pore inhibitors. shares compounds with MPTP inh. isolated mitochondria counterscreen, fluorescence read-out. IC50, µM. actives 49% (n = 780); in the data active = IC50 below about 80 µM
* marks the source's active call; other numbers are inactive results; i = inactive; / = no result shown; + = active, no number; ! = a repeat was not active.

SMILES	Exocytosis inh	MPTP inh	V-ATPase pHluor	Beta2AR agonist	rCAG binder	T cell modulator	Beta2AR ag CP1	B2AR FAP counter	Rh123 counter	others
Cc1ccc(Cl)cc1NC(=O)c1cc2ccccc2cc1O	7.7	98.9*	1.4	43.6*	24.4	477.4	94.7	i	74.2*
COc1ccc2[nH]c3c(NCCC4=CCCCC4)ncnc3c2c1	51.6	94.1*	6.1	45.2*	4.6	/	62.1	i	92.8*
O=C(COC(=O)c1c(F)cccc1F)Nc1cccc(S(=O)(=O)N2CCCCC2)c1	18.9	0.3	0.4	/	4.9	/	/	/	/
COc1ccc(NC(=S)N(Cc2ccc(C(=O)O)cc2)Cc2ccc(OC)c(OC)c2)cc1	-0.8	-0.2	0.3	-8.2	9.2	247.2	/	/	/
Cc1cc(=O)[nH]c(SCC(=O)O)c1C#N	0.4	0.2	2.4	-4.6	5.1	475.1	/	/	/
CCc1ccc(C(C)(O)C(CN2CCOCC2)c2ccccc2)cc1 (stereo not drawn)	4.2	-0.4	-0.3	-5.4	-7.3	233.7	/	/	/
N=c1n(Cc2ccc(Cl)cc2)c2ccccc2n1CC(O)COc1ccccc1 (stereo not drawn)	32.6	77.7*	1.3	42.7*	18.5	176.2	18.7*	i	26.7*
Cc1ccc2c(c1)c1c(n2CC(O)CNC2CCCCC2)CCCC1 (stereo not drawn)	1.6	79.6*	2.1	53.2*	15.9	168.5	112.2	i	-20.4
Cc1ccc(S(=O)(=O)Nc2ccc3cn[nH]c3c2)c(C)c1	4.1	0.1	-0.9	11.2	2.8	377.3	/	/	/
CCn1nnc(NC(=S)NC(=O)c2ccc(-c3cccc(Cl)c3)o2)n1	0.1	5.2	-0.1	-4.3	10.1	605.7	147.7	i	/
C=c1[nH]cc(C(C)c2c(C)n(C)c3ccccc23)/c1=C/C (stereo not drawn)	/	/	/	/	9.5	/	/	/	/
O=C(O)C1Nc2ccc(OC(F)(F)F)cc2C2C=CCC12 (stereo not drawn)	/	/	/	/	/	691.3	/	/	/
CCS(=O)(=O)CCn1c([N+](=O)[O-])cnc1C	-6.1	-0.3	5.5	2.4	1.2	241.7	101.9	i	/
Cn1c(NC(=O)c2ccccc2)nc(Cc2ccccc2)c1-c1ccccc1	/	/	/	/	0.8	/	/	/	/
COc1ccc(-c2nnc(SCc3c(F)cccc3F)n2N)cc1	/	/	/	/	1.1	/	/	/	/
N=c1n(CC(=O)c2ccc([N+](=O)[O-])cc2)c2ccccc2n1Cc1ccc(Cl)cc1	3.5	88.1*	-1.5	91.1*	6.0	170.9	36.8*	i	-10.9
O=S(=O)(Nc1ccc(-c2nc3cccnc3s2)cc1)c1cccs1	-0.5	0.5	3.6	-4.6	8.3	341.6	/	/	/
COc1ccccc1-c1csc(-n2ncc(C#N)c2N)n1	-38.8	-1.5	-0.8	83.6*	16.6	209.9	72.8	i	/
CCn1c(COc2ccc(Cl)cc2)nnc1SCc1ccc(C#N)cc1	-2.4	-2.0	-0.2	44.1*	-7.5	605.2	64.3	i	/
O=c1c2ccccc2n(Cc2ccco2)n1[C@@H](Cc1ccccc1)Cn1cc(-c2ccc(-c3ccccc3)cc2)nn1	/	/	/	/	15.5	/	/	/	/
CN(C)CC/C=C1\c2ccccc2Sc2ccc(Cl)cc21	-1.2	96.6*	4.9	53.1*	4.9	74.4	97.4	i	-6.1
COCCCN1C(=O)[C@H](CC(=O)N2CCN(C(=O)C3CC3)CC2)[C@]2(C(=O)OC)CCCCC=C12	/	/	/	/	0.2	/	/	/	/
Cc1cc(C)cc(C(=O)OCCCN(C)C2CN(Cc3cn(Cc4ccccc4C(F)(F)F)nn3)S(=O)(=O)C2)c1 (stereo not drawn)	/	/	/	/	0.1	/	/	/	/
COc1ccc(S(=O)(=O)N(Cc2ccco2)Cc2cc3ccccc3[nH]c2=O)cc1	-0.9	-0.9	4.3	-8.7	4.9	500.9	160.9	i	/
COc1cc(CNCCc2c[nH]c3ccccc23)ccc1OCc1ccc(F)cc1	34.8	70.3*	4.5	72.3*	7.9	389.6	55.6*	i	-25.2
SMILES	Exocytosis inh	MPTP inh	V-ATPase pHluor	Beta2AR agonist	rCAG binder	T cell modulator	Beta2AR ag CP1	B2AR FAP counter	Rh123 counter	others
Clc1ccc(OCc2nnc(SCc3nc4ccccc4[nH]3)n2Cc2ccco2)cc1	-1.6	61.5*	-5.9	111.2*	4.4	185.6	38.5*	i	34.6*
NC(=S)n1[nH]c(-c2ccc([N+](=O)[O-])cc2)c(N=Nc2ccc(Cl)cc2)c1=O	20.1	105.8*	0.1	2.4	/	/	103.3	i	93.0*
COc1cc(CNCCO)cc(Cl)c1OCc1ccccc1Cl	13.5	80.0*	7.3	48.1*	-1.8	449.0	99.2	i	-11.5	MPTP abs DR=5.51*;MPTP cs DR=>80
COc1ccc(Cn2c(NC(=O)c3ccccc3)nc(Cc3ccccc3)c2Cc2ccccc2)cc1	/	/	/	/	5.7	/	/	/	/
Fc1ccc(-c2nn(-c3ccccc3)cc2CNCc2ccccc2)cc1	36.8	90.6*	-2.5	44.2*	0.7	273.1	91.0	i	-10.0	MPTP abs DR=4.71*;MPTP cs DR=43*
COC(=O)[C@]12C[C@H](CC(=O)NCC34CC5CC(CC(C5)C3)C4)C(=O)N(Cc3cccc4ccccc34)C1=C[C@H](C(C)C)O[C@@H]2C1CC1	/	/	/	/	9.4	/	/	/	/
Cc1ccc2c(c1)C(=O)N(CCCCO)C2=O	-7.4	-1.6	-1.4	83.9*	-2.0	164.5	100.4	i	/
Nc1nc(-c2cccs2)c(CC(=O)O)s1	2.5	-0.3	1.1	2.7	5.7	176.0	/	/	/
O=C1NCN(c2ccccc2)C12CCN(CCCC(c1ccc(F)cc1)c1ccc(F)cc1)CC2	33.4	100.3*	7.7	48.9*	3.5	111.0	81.9	i	-24.8	MPTP abs DR=7.31*;MPTP cs DR=30.8*
CCCCCCCCN1C(=O)[C@@H](CC(=O)N2CCN(C(=O)OCC)CC2)C[C@@]2(C(=O)OC)C1=C[C@H](COCc1ccccc1)O[C@@H]2C	/	/	/	/	5.7	/	/	/	/
Cc1ccc([N+](=O)[O-])cc1N=Nc1c(-c2ccc([N+](=O)[O-])cc2)[nH]n(C(N)=S)c1=O	11.3	98.6*	5.5	19.5	/	/	101.5	i	69.3*
CN1Cc2nnn(CC3CCCCC3)c2-c2ccccc2S1(=O)=O	/	/	/	/	-0.6	/	/	/	/
CC(=O)c1ccc(N2CCN(c3ccc(S(=O)(=O)NCCN(C)C)cc3[N+](=O)[O-])CC2)cc1	1.5	3.5	-1.7	-2.5	-0.4	270.8	/	/	/
